Measurements pooled from the literature.
Lines come from different studies, so protocols differ.
Cell line: MCF7
Read-out: cell growth or viability

With O=C1Nc2c(C(F)(F)F)cccc2[C@@]1(c1ccc(O)cc1)c1ccc(OC(F)(F)F)cc1 the IC50 was 0.014 µM (resazurin; 72 h).
The IC50 of CCN(CC)CCn1cccc1/C=N/NC(=O)Nc1cc2c(Nc3ccc(F)c(Cl)c3)ncnc2cc1OC is reported as 0.57 µM (MTT; 72 h).
CC(C)Cc1ccc(-c2nn(-c3ccc(S(C)(=O)=O)cc3)cc2/C=N\N=C2/NC(=O)CS2)cc1 gave an IC50 of 6.25 µM (MTT; 48 h).
CCNC(=S)NC(=O)c1ccc2ccccc2c1 gave an IC50 of 6.26 µM (48 h).
The IC50 of COc1cc2c(Nc3ccc(NC(=O)c4ccccc4)cc3)ncnc2cc1OCCCN1CCOCC1 is reported as 0.8 µM (MTS; 72 h).
O=c1cc(-c2ccc(O)c(O)c2)oc2cc(O)cc(O)c12 has an IC50 of 13.4 µM (WST-1; 48 h).
CSc1ccc(-c2nc3ccccc3[nH]2)cc1 has an IC50 of 33.2 µM (MTT; 48 h).
With CN(C)CCn1cccc1/C=N/NC(=O)Nc1cc2c(Nc3ccc(F)c(Cl)c3)ncnc2cc1O[C@H]1CCOC1 the IC50 was 4.82 µM (MTT; 72 h).
For CC(C)NCC(O)COc1cc2ccccc2cc1OCC(O)CNC(C)C (stereo not shown), the IC50 was > 75 µM (MTT; 72 h).
For c1ccc(-c2ccccn2)nc1, the IC50 was > 50 µM (MTT; 48 h).
Cc1cc(C)n(-c2nc(Nc3ccc(Br)cc3)nc(N3CCOCC3)n2)n1 has an IC50 of 4.53 µM (MTT; 72 h).
For CCOc1cc(OCC)cc(C(=O)O[C@@H]2CN3Cc4c(cc5c(c4OC)OCO5)[C@@]24C=C[C@H](OC)C[C@@H]34)c1, the IC50 was 6.3 µM (WST-1).
The IC50 of COc1cccc2c1C(=O)c1c(O)c3c(c(O)c1C2=O)C[C@@](O)(C(=O)CO)C[C@@H]3O[C@H]1C[C@H](N)[C@H](O)[C@H](C)O1 is reported as 0.06 µM (MTT; 48 h).
For COc1ccc(-c2nc3ccccc3[nH]2)cc1OC, the IC50 was > 100 µM (MTT; 48 h).
With O=c1cc(CO)occ1[O-].[Cl-].[W+4].c1cc[cH-]c1.c1cc[cH-]c1 the IC50 was 590 µM (MTT).
CSc1ccc(-c2nc3ccc(C)cc3n2Cc2ccccc2)cc1 gave an IC50 of 29 µM (MTT).
COc1cc2ncnc(Nc3ccc(F)c(Cl)c3)c2cc1NC(=O)N/N=C/c1cccn1CCN1CCN(C)CC1 gave an IC50 of 1.85 µM (MTT; 72 h).
With Cc1ccc2nc(-c3cccc(O)c3)[nH]c2c1 the IC50 was > 100 µM (MTT; 48 h).
COc1ccc(O)c(/C=N/c2nc(SC)nn2-c2ccc(C(=O)O)cc2)c1 gave an IC50 of 27.3 µM (MTT).
CC(=O)O[C@H]1C(=O)[C@@]2(C)[C@H]([C@H](OC(=O)c3ccccc3)[C@]3(O)C[C@H](OC(=O)[C@H](O)[C@@H](NC(=O)c4ccccc4)c4ccccc4)C(C)=C1C3(C)C)[C@]1(OC(C)=O)CO[C@@H]1C[C@@H]2O has an IC50 of 2.35 µM (MTT; 48 h).
Oc1ncnc2cc(Nc3nc(-c4ccccc4)cs3)ccc12 has an IC50 of 6.21 µM (MTT).
Cc1ccc2nc(-c3ccc(N(C)C)cc3)[nH]c2c1 gave an IC50 of 47.7 µM (MTT; 48 h).
With CSc1nc(N)n(-c2ccc(C(=O)O)cc2)n1 the IC50 was 32.9 µM (MTT).
With Cc1ccc2nc(-c3ccccc3Cl)[nH]c2c1 the IC50 was > 100 µM (MTT; 48 h).
FC(F)(F)c1cccc(Nc2ncnc3ccc(NCc4ccccc4)cc23)c1 has an IC50 of 6.83 µM (MTT; 24 h).
